Measured values from ChEMBL document CHEMBL3085676, “Self-assembly to function: design, synthesis, and broad spectrum antimicrobial properties of short hybrid E-vinylogous lipopeptides” (J Med Chem, 2013).
In brackets after ≈: the same amount, converted by molar mass. Activity calls are given as the source filed them. The calls are words filed in the database; no cut-off is given here. Where a SMILES comes first, the peptide text is derived from it. The star is where a group is joined. Octanoyl = CCCCCCCC(=O)*

Tests used:
[1] = tested on: Escherichia coli; assay: Antibacterial activity against Escherichia coli K-12 NCIM 2563 after 18 to 20 hrs by broth dilution assay; assay type: functional
In short: (§1)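 Two-fold serial dilutions in Mueller-Hinton broth, run in triplicate. Overnight 37 °C cultures diluted to 10⁶ CFU/mL and added 1:1 to the peptide, then incubated at 37 °C for 18-20 h. Growth was read as absorbance at 492 nm against no-peptide controls. MIC taken as the lowest concentration giving complete inhibition or killing. Reproducible across three independent triplicates.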

[2] = tested on: Klebsiella pneumoniae; assay: Antibacterial activity against Klebsiella pneumoniae NCIM 2957 after 18 to 20 hrs by broth dilution assay; assay type: functional; in short: as §1
[3] = tested on: Escherichia coli; assay: Antibacterial activity against Escherichia coli K-12 NCIM 2563 assessed as disruption of cell membrane at 50 uM after 1 hr by atomic force microscopic analysis; assay type: functional, organism-based
In short: (§2)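 E. coli grown in MHB and C. albicans in potato dextrose broth were pelleted and resuspended in deionized water. Cells incubated with 50 µM peptide at 37 °C for 1 h, dried 30 min at 25 °C on poly-L-lysine glass, and imaged by AFM in intermittent contact mode. Peptide-free cells served as control.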

[4] = tested on: Staphylococcus aureus; assay: Antibacterial activity against Staphylococcus aureus NCIM 5021 after 18 to 20 hrs by broth dilution assay; assay type: functional; in short: as §1
[5] = tested on: Pseudomonas aeruginosa; assay: Antibacterial activity against Pseudomonas aeruginosa NCIM 5029 after 18 to 20 hrs by broth dilution assay; assay type: functional; in short: as §1
[6] = tested on: Candida albicans; assay: Antifungal activity against Candida albicans NCIM 3471 assessed as disruption of cell membrane by atomic force microscopic analysis; assay type: functional, organism-based; in short: as §2
[7] = tested on: Saccharomyces cerevisiae; assay: Antifungal activity against Saccharomyces cerevisiae NCIM 3454 after 48 to 72 hrs; assay type: functional
In short: (§3)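 Peptide in water was serially diluted two-fold in potato dextrose broth and mixed 1:1 with yeast suspension at 2×10³ CFU/ml. Incubated at 25 °C for 48-72 h, with growth read as absorbance at 620 nm against a peptide-free culture. MIC was the lowest concentration giving complete growth inhibition. Run in triplicate.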

[8] = tested on: Nakaseomyces glabratus; assay: Antifungal activity against Candida glabrata NCIM 3237 after 48 to 72 hrs; assay type: functional; in short: as §3
[9] = tested on: Candida albicans; assay: Antifungal activity against Candida albicans NCIM 3471 after 48 to 72 hrs; assay type: functional; in short: as §3
[10] = tested on: Escherichia coli; assay: Antibacterial activity against Escherichia coli NCIM 2065 after 18 to 20 hrs by broth dilution assay; assay type: functional; in short: as §1
[11] = Hemolytic activity in human RBC at 100 ug/ml after 1 hr; assay type: ADME, cell-based; details: erythrocyte
In short: (§4)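 Fresh EDTA-collected human RBCs washed four times in Tris-buffered saline (10 mM Tris, 150 mM NaCl, pH 7.2) and used at 4% v/v, mixed 1:1 with two-fold serially diluted peptide (top 100 µg/ml before mixing). Incubated at 37 °C for 1 h and centrifuged; supernatant hemoglobin read at 540 nm. Buffer and 1% Triton-X served as negative and positive controls. Percent hemolysis = (A−A_N)/(A_P−A_N)×100. Run in duplicate.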

[12] = tested on: Cryptococcus neoformans; assay: Antifungal activity against Cryptococcus neoformans NCIM 3542 after 48 to 72 hrs; assay type: functional; in short: as §3
[13] = tested on: Salmonella typhimurium; assay: Antibacterial activity against Salmonella typhimurium NCIM 2501 after 18 to 20 hrs by broth dilution assay; assay type: functional, Salmonella enterica subsp. enterica serovar Typhimurium; details: Salmonella enterica; in short: as §1
[14] = Hemolytic activity in human RBC after 1 hr; assay type: ADME, cell-based; details: erythrocyte; in short: as §4
[15] = tested on: Escherichia coli; assay: Antibacterial activity against Escherichia coli expressing pUC19 plasmid assessed as disruption of cytoplasmic membrane at 20 ug/mL after 1 hr by beta-galactosidase leakage assay; assay type: functional, organism-based
In short: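 E. coli TOP10 transformed with pUC19 (lacZ) grown in LB with 100 µg/ml ampicillin at 37 °C to A660 0.6, then washed three times. Peptide stock (200 µg/ml) added 1:10 to cells and incubated at 37 °C for 1 h. After centrifugation, supernatant was mixed with 4-methylumbelliferyl substrate and fluorescence followed for 1 h. Initial velocities used; water blank; triplicates.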

[16] = tested on: Escherichia coli; assay: Antibacterial activity against Escherichia coli K-12 NCIM 2563 at 50 uM after 60 mins by FITC uptake assay; assay type: functional, organism-based
In short: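 E. coli grown in MHB to OD 0.6, washed, and suspended at 2×10⁷ cfu/ml in 10 mM sodium phosphate pH 7.4. Cells incubated with 50 µM peptide at 37 °C for 60 min, then immobilized on poly-L-lysine slides for 50 min at 30 °C. FITC (10 µg/ml) added, slides washed, and cells examined by fluorescence microscopy. Solvent-treated control.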

Row | Compound | MIC [1] | MIC [2] | Activity [3] | MIC [4] | MIC [5] | Activity [6] | MIC [7] | MIC [8] | MIC [9] | MIC [10] | Activity [11] | MIC [12] | MIC [13] | HD10 [14] | Activity [15] | Activity [16]
1 | CCCCCCCC(=O)N[C@@H](CC(C)C)C(=O)N[C@@H](CCCCN)C(=O)N[C@H](C(=O)N[C@@H](CCCCN)C(N)=O)C(C)C (Octanoyl-LKVK-NH2) | > 100 µg/mL | > 100 µg/mL | Active | > 100 µg/mL | > 100 µg/mL | Active | > 100 µg/mL | > 100 µg/mL | > 100 µg/mL | > 100 µg/mL | Non-toxic | > 100 µg/mL | > 100 µg/mL | – | – | –
2 | CCCCCCCC(=O)N[C@@H](C)/C=C/C(=O)N[C@@H](CCCCN)C(=O)N[C@@H](C)/C=C/C(=O)N[C@@H](CCCCN)C(N)=O | > 100 µg/mL | > 100 µg/mL | Active | > 100 µg/mL | > 100 µg/mL | Active | > 100 µg/mL | 50 µg/mL (≈ 84.2 µM) | > 100 µg/mL | > 100 µg/mL | – | > 100 µg/mL | > 100 µg/mL | 58 µg/mL | – | –
3 | CCCCCCCCCCCC(=O)N[C@@H](C)/C=C/C(=O)N[C@@H](CCCCN)C(=O)N[C@@H](C)/C=C/C(=O)N[C@@H](CCCCN)C(N)=O | 6.25 µg/mL (≈ 9.62 µM) | 3.12 µg/mL (≈ 4.8 µM) | Active | 6.25 µg/mL (≈ 9.62 µM) | 6.25 µg/mL (≈ 9.62 µM) | Active | 3.12 µg/mL (≈ 4.8 µM) | 6.25 µg/mL (≈ 9.62 µM) | 3.12 µg/mL (≈ 4.8 µM) | 6.25 µg/mL (≈ 9.62 µM) | – | 6.25 µg/mL (≈ 9.62 µM) | 6.25 µg/mL (≈ 9.62 µM) | 48 µg/mL | inactive | –
4 | CC(=O)N[C@H](/C=C/C(=O)N[C@@H](CCCCN)C(=O)N[C@H](/C=C/C(=O)N[C@@H](CCCCN)C(N)=O)Cc1ccccc1)Cc1ccccc1 | > 100 µg/mL | > 100 µg/mL | Active | > 100 µg/mL | > 100 µg/mL | Active | > 100 µg/mL | > 100 µg/mL | > 100 µg/mL | > 100 µg/mL | Non-toxic | > 100 µg/mL | > 100 µg/mL | – | – | –
5 | CCCCCCCCCCCC(=O)N[C@H](/C=C/C(=O)N[C@@H](CCCCN)C(=O)N[C@H](/C=C/C(=O)N[C@@H](CCCCN)C(N)=O)Cc1ccccc1)Cc1ccccc1 | 25 µg/mL (≈ 31.2 µM) | 25 µg/mL (≈ 31.2 µM) | Active | 25 µg/mL (≈ 31.2 µM) | 25 µg/mL (≈ 31.2 µM) | Active | 6.25 µg/mL (≈ 7.79 µM) | 6.25 µg/mL (≈ 7.79 µM) | 3.12 µg/mL (≈ 3.89 µM) | 25 µg/mL (≈ 31.2 µM) | – | 6.25 µg/mL (≈ 7.79 µM) | 25 µg/mL (≈ 31.2 µM) | < 1.56 µg/mL | – | –
6 | CCCCCCCC(=O)N[C@H](/C=C/C(=O)N[C@@H](CCCCN)C(=O)N[C@H](/C=C/C(=O)N[C@@H](CCCCN)C(N)=O)Cc1ccc(O)cc1)Cc1ccc(O)cc1 | 25 µg/mL (≈ 32.1 µM) | 50 µg/mL (≈ 64.3 µM) | Active | 50 µg/mL (≈ 64.3 µM) | 50 µg/mL (≈ 64.3 µM) | Active | 12.5 µg/mL (≈ 16.1 µM) | 25 µg/mL (≈ 32.1 µM) | 12.5 µg/mL (≈ 16.1 µM) | 25 µg/mL (≈ 32.1 µM) | – | 25 µg/mL (≈ 32.1 µM) | 50 µg/mL (≈ 64.3 µM) | 54 µg/mL | – | –
7 | CCCCCCCCCCCC(=O)N[C@@H](C)/C=C/C(=O)N[C@@H](CCCNC(=N)N)C(=O)N[C@@H](C)/C=C/C(=O)N[C@@H](CCCNC(=N)N)C(N)=O | 12.5 µg/mL (≈ 17.7 µM) | 6.25 µg/mL (≈ 8.85 µM) | Active | 6.25 µg/mL (≈ 8.85 µM) | 3.12 µg/mL (≈ 4.42 µM) | Active | 3.12 µg/mL (≈ 4.42 µM) | 6.25 µg/mL (≈ 8.85 µM) | 3.12 µg/mL (≈ 4.42 µM) | 12.5 µg/mL (≈ 17.7 µM) | – | 12.5 µg/mL (≈ 17.7 µM) | 3.12 µg/mL (≈ 4.42 µM) | 22 µg/mL | – | –
8 | CCCCCCCCCCCC(=O)N[C@H](/C=C/C(=O)N[C@@H](CCCCN)C(=O)N[C@H](/C=C/C(=O)N[C@@H](CCCCN)C(N)=O)Cc1ccc(O)cc1)Cc1ccc(O)cc1 | 6.25 µg/mL (≈ 7.49 µM) | 3.12 µg/mL (≈ 3.74 µM) | Active | 3.12 µg/mL (≈ 3.74 µM) | 3.12 µg/mL (≈ 3.74 µM) | Active | 3.12 µg/mL (≈ 3.74 µM) | 3.12 µg/mL (≈ 3.74 µM) | 1.56 µg/mL (≈ 1.87 µM) | 6.25 µg/mL (≈ 7.49 µM) | – | 6.25 µg/mL (≈ 7.49 µM) | 3.12 µg/mL (≈ 3.74 µM) | 2.5 µg/mL | Active | Active
9 | CCCCCCCC(=O)N[C@H](/C=C/C(=O)N[C@@H](CCCCN)C(=O)N[C@H](/C=C/C(=O)N[C@@H](CCCCN)C(N)=O)C(C)C)CC(C)C | – | 25 µg/mL (≈ 37.7 µM) | Active | 50 µg/mL (≈ 75.3 µM) | 50 µg/mL (≈ 75.3 µM) | Active | 50 µg/mL (≈ 75.3 µM) | 50 µg/mL (≈ 75.3 µM) | 25 µg/mL (≈ 37.7 µM) | 12.5 µg/mL (≈ 18.8 µM) | – | 6.25 µg/mL (≈ 9.41 µM) | 50 µg/mL (≈ 75.3 µM) | – | – | –
10 | CCCCCCCC(=O)N[C@@H](C)/C=C/C(=O)N[C@@H](CCCNC(=N)N)C(=O)N[C@@H](C)/C=C/C(=O)N[C@@H](CCCNC(=N)N)C(N)=O | > 100 µg/mL | > 100 µg/mL | Active | > 100 µg/mL | > 100 µg/mL | Active | > 100 µg/mL | > 100 µg/mL | > 100 µg/mL | > 100 µg/mL | – | > 100 µg/mL | > 100 µg/mL | 52 µg/mL | – | –
11 | CCCCCCCC(=O)N[C@H](/C=C/C(=O)N[C@@H](CCCCN)C(=O)N[C@H](/C=C/C(=O)N[C@@H](CCCCN)C(N)=O)Cc1ccccc1)Cc1ccccc1 | 1.56 µg/mL (≈ 2.09 µM) | 3.12 µg/mL (≈ 4.18 µM) | Active | 3.12 µg/mL (≈ 4.18 µM) | 3.12 µg/mL (≈ 4.18 µM) | Active | 3.12 µg/mL (≈ 4.18 µM) | 3.12 µg/mL (≈ 4.18 µM) | 3.12 µg/mL (≈ 4.18 µM) | 1.56 µg/mL (≈ 2.09 µM) | – | 3.12 µg/mL (≈ 4.18 µM) | 3.12 µg/mL (≈ 4.18 µM) | 16 µg/mL | Active | Active
